Legend:
[1] = Cytotoxicity against mouse peritoneal macrophages cells after 24 hrs by MTT assay; type: cell-based; details: Macrophage
Outline: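 Mouse cells harvested 4 days after intraperitoneal 10% thioglycollate, about 70% macrophages. Plated at 1 × 10^5/well and left to adhere for 3 h in DMEM with 10% FBS, 2 mM L-glutamine, 25 mM HEPES, antibiotics and 5 mM sodium pyruvate at 37 °C. Treated 24 h with compounds at 0.1-10 µg/mL. MTT (5 mg/mL) for 3 h, DMSO solubilization, OD490 read.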

Caco-2 = experiment: Cytotoxicity against human Caco-2 cells after 24 hrs by MTT assay; type: functional, cell-based; details: Caco-2, 24 h
Outline: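 Caco-2 cells kept in DMEM with 10% FBS, 25 mM HEPES, 100 U/mL penicillin and 100 µg/mL streptomycin at 37 °C under humidified 5% CO2. Seeded at 1 × 10^4/well for 48 h, then exposed to compounds (0.1-10 µg/mL) for 24 h. MTT (5 mg/mL) added for 3 h at 37 °C, formazan dissolved in DMSO, OD490 read. IC50 reported.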

Compound	IC50 [1] [µg/mL]	IC50 (Caco-2) [µM]
C=C1CC[C@@H](C(C)C)[C@@H](O)/C=C(\C)[C@H](O)CC1=O	≥ 10	–
CC(C)[C@@H]1CC[C@]2(C)O[C@H]2[C@H](O)C[C@]2(C)O[C@H]2[C@@H]1O	≥ 10	–
C/C1=C\[C@H](O)C[C@]2(C)O[C@H]2[C@H](O)[C@H](C(C)C)CC1	≥ 10	–
C=C1C[C@@H](O)[C@H](O)[C@]2(C)CC[C@@H](C(C)C)[C@@H](O)[C@@H]1O2	≥ 10	3.7
C/C1=C\[C@H](O)C/C(C)=C/[C@H](O)[C@H](C(C)C)CC1	≥ 10	–
C/C1=C/C[C@@H](C(C)C)[C@@H](O)[C@@H]2O[C@@]2(C)C[C@@H](O)[C@@H]1O	≥ 10	1.1
C=C1C[C@@H](O)[C@H](O)/C(C)=C\C[C@@H](C(C)C)[C@@H](O)[C@@H]1O	≥ 10	–
C=C1C[C@@H](O)/C=C(\C)CC[C@@H](C(C)C)[C@@H](O)C1	≥ 10	–
CC(=O)O[C@H]1/C=C(\C)CC[C@@H](C(C)C)[C@@H](O)[C@@H]2O[C@@]2(C)C1	≥ 10	–

— ChEMBL document CHEMBL1158782, “Cytotoxic germacrane sesquiterpenes from the aerial parts of Santolina insularis” (J Nat Prod, 2005)
